Published values pooled from the literature.
Lines come from different studies, so protocols differ. Converted amounts (≈) assume the structure as drawn.
Organism: Enterococcus faecalis

`CC(C)CCCCCCCCCCCCc1cc(O)cc(O)c1` has an IC50 of 81.1 µM (microbial growth; ATCC29212).
`CCCCCCCCCCCCCCCC(=O)NS(=O)(=O)Oc1ccc(C)cc1` gave an MIC of 12.5 µg/mL (≈ 29.4 µM) (microbial growth, broth dilution; ATCC33186).
The IC50 of `CCCCCCCCCCCCCCCc1cc(O)cc(O)c1` is reported as over 200 µM (microbial growth; ATCC29212).
`CCCCCCCC(=O)CP(=O)(O)O` gave an MIC of over 200 µg/mL (microbial growth; ATCC33186).
`ONCc1cc(F)cc(F)c1` has an MIC50 of under 80 µg/mL (microbial growth; ATCC19433; 8 h).
`CCCCCCCCCCCCCCCC(=O)NS(=O)(=O)Oc1ccc(Cl)c(Cl)c1` gave an MIC of 0.8 µg/mL (≈ 1.66 µM) (microbial growth, broth dilution; ATCC33186).
`CN[C@H](CC(C)C)C(=O)N[C@H]1C(=O)N[C@@H](CC(N)=O)C(=O)N[C@H]2C(=O)N[C@H]3C(=O)N[C@H](C(=O)N[C@H](C(=O)O)c4cc(O)cc(O)c4-c4cc3ccc4O)[C@H](O)c3ccc(c(Cl)c3)Oc3cc2cc(c3O[C@@H]2O[C@H](CO)[C@@H](O)[C@H](O)[C@H]2O[C@H]2C[C@](C)(N)[C@H](O)[C@H](C)O2)Oc2ccc(cc2Cl)[C@H]1O` has an MBC of 32 µg/mL (≈ 22.1 µM) (microbial killing; drug-resistant strain, clinical isolate).
For `CCCCCCCCCCCCCCCC(=O)CP(=O)(O)O`, the MIC was 12.5 µg/mL (≈ 37.4 µM) (microbial growth; ATCC33186).
For `CC1(C)S[C@@H]2[C@H](NC(=O)[C@H](N)c3ccccc3)C(=O)N2[C@H]1C(=O)O`, the inhibition zone was 26 mm (microbial growth, well diffusion; ATCC29212; 60000 µg/mL).
`CCCCCCCC/C=C\CCCCCCCC(=O)C(F)(F)P(=O)(O)O` has an MIC of 6.25 µg/mL (≈ 15.8 µM) (microbial growth; ATCC33186).
For `CC(C)CCCCCCCCCCCCCCc1cc(O)cc(O)c1`, the IC50 was 16.9 µM (microbial growth; ATCC29212).
`CC(C)(O/N=C(\C(=O)N[C@@H]1C(=O)N2C(C(=O)[O-])=C(C[n+]3ccccc3)CS[C@H]12)c1csc(N)n1)C(=O)O` has an MBC of over 128 µg/mL (microbial killing; drug-resistant strain, clinical isolate).
With `O=C(CCCCCCCCCCOc1ccccc1)NP(=O)(O)O` the MIC was 100 µg/mL (≈ 280 µM) (microbial growth; ATCC33186).
